ChEMBL document CHEMBL3425479, “Discovery, synthesis, and molecular pharmacology of selective positive allosteric modulators of the δ-opioid receptor” (J Med Chem, 2015)
Active and inactive are the calls of the source. The rule behind the calls is not given here.

Assays:
[1] = biological target: T1, Delta-type opioid receptor (Homo sapiens, UniProt P41143); test: Agonist activity at human delta opioid receptor-1 expressed in CHO cells after 90 mins by beta-arrestin recruitment assay; format: cell-based
T1 sequence (P41143 whole entry): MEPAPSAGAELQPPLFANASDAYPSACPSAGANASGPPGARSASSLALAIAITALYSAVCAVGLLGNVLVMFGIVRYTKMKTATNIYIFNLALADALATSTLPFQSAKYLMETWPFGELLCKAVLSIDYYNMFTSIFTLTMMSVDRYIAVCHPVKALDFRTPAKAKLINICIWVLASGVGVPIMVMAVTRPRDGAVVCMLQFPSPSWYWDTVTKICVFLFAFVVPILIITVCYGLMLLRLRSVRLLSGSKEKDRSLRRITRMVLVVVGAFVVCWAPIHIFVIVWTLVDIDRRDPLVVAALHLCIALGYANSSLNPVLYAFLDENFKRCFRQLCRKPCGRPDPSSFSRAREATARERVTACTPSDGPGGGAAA
Summary of the method: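 PathHunter CHO cells (OPRD1 or OPRM1) plated overnight at 37 °C in F-12 with 10% FBS and 25 mM HEPES. […] Incubated 90 min at room temperature, then luminescence read 1 h after detection reagent.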

[2] = biological target: T1, Delta-type opioid receptor; test: Positive allosteric modulation of human delta opioid receptor-1 expressed in CHO cells assessed as potentiation of leu-enkephalin-induced response after 90 mins by beta-arrestin recruitment assay; format: cell-based
Mu-type opioid receptor = Mu-type opioid receptor (Homo sapiens, UniProt P35372); test: Positive allosteric modulation of human mu opioid receptor-1 expressed in CHO cells assessed as potentiation of endomorphin 1-induced response after 90 mins by beta-arrestin recruitment assay; format: cell-based
Mu-type opioid receptor, sequence (P35372 whole entry): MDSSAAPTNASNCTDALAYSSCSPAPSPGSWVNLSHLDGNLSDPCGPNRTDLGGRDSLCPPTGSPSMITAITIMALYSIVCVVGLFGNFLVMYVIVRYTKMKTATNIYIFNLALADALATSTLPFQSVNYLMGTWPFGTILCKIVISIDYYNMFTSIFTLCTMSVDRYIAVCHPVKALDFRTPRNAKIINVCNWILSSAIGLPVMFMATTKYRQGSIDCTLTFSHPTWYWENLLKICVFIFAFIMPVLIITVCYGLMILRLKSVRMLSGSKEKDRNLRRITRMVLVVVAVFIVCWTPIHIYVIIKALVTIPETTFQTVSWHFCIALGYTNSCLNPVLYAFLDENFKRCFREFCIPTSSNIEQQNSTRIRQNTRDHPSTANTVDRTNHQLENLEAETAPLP

CHO [3] = test: Selectivity ratio of EC50 for human mu opioid receptor-1 expressed in CHO cells to EC50 for human delta opioid receptor-1 expressed in CHO cells; format: cell-based
Summary of the method: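 The δ/μ potency ratio is built from PAM-mode β-arrestin EC50 values in PathHunter CHO-OPRD1 and CHO-OPRM1 cells. […] Incubation was 90 min at room temperature with luminescence read-out.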

[4] = Solubility of the compound in phosphate buffered saline assessed as particulate matter formation at >1 uM by nephelometric analysis; format: physicochemical; conditions: buffer
[5] = Solubility of the compound in HBSS/HEPES/FBS assessed as particulate matter formation at >3 uM by nephelometric analysis; format: physicochemical; conditions: buffer
[6] = biological target: T1, Delta-type opioid receptor; conditions: CHO
[7] = biological target: T1, Delta-type opioid receptor; conditions: CHO; remark: listed apart in the source
[8] = biological target: T1, Delta-type opioid receptor; conditions: CHO; remark: listed apart in the source
[9] = biological target: T1, Delta-type opioid receptor; conditions: CHO; remark: listed apart in the source
[10] = biological target: T1, Delta-type opioid receptor; conditions: CHO; remark: listed apart in the source
[11] = biological target: T1, Delta-type opioid receptor; conditions: CHO; remark: listed apart in the source
[12] = biological target: T1, Delta-type opioid receptor; conditions: CHO; remark: listed apart in the source
[13] = biological target: T1, Delta-type opioid receptor; conditions: CHO; remark: listed apart in the source
CHO [14] = test: Induction of ERK1 phosphorylation in delta receptor deficient CHO cells; format: cell-based; conditions: Cricetulus griseus
Summary of the method: (§1)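 Parental CHO cells lacking δ receptor, test compound added alone. Cells serum-starved overnight in DMEM, then stimulated at 37 °C. Phospho-ERK1/2 measured in lysates by AlphaScreen SureFire. Basal in serum-free medium was set as 0% and 10% serum response as 100%.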

CHO [15] = test: Induction of ERK2 phosphorylation in delta receptor deficient CHO cells; format: cell-based; conditions: Cricetulus griseus; summary of the method: as §1
CHO [16] = test: Effect on delta receptor deficient CHO cells assessed as inhibition of cAMP accumulation; format: functional, cell-based; conditions: Cricetulus griseus
Summary of the method: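 Parental CHO cells lacking δ receptor, test compound added alone. Cells in HBSS + 25 mM HEPES + 0.05% BSA, 2000 cells/well, with forskolin at 2 μM final. Incubated 45 min at rt. cAMP measured by TR-FRET (665/615 nm ratio) against a cAMP standard curve run alongside.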

[17] = biological target: T1, Delta-type opioid receptor; test: Partial agonist activity at human delta opioid receptor expressed in CHO cells after 1 hr by [35S]GTPgammaS binding assay relative to SNC80; format: functional, cell-based

Structure (SMILES) | Activity [1] | EC50 [2] [nM] | EC50 (Mu-type opioid receptor) [nM] | Emax (Mu-type opioid receptor) [%] | Ratio EC50 (CHO [3]) | also measured
CC1(C)CC(=O)C2=C(C1)OC1=C(C(=O)CC(C)(C)C1)C2c1ccc(OCc2ccccc2S(C)(=O)=O)cc1 | inactive | 900 | 5000 | 42 | 6 | 
CC1(C)CC(=O)C2=C(C1)OC1=C(C(=O)CC(C)(C)C1)C2c1ccc(OCc2ccccc2Br)cc1 |  | 50 |  |  |  | solubility [4]: Insoluble; solubility [5]: Insoluble
C=CCN1C[C@H](C)N([C@H](c2ccc(C(=O)N(CC)CC)cc2)c2cccc(OC)c2)C[C@H]1C |  |  |  |  |  | log(activity) [6]: 0.66; pKA [7]: 6.38; log(activity) [8]: 0.56; pKA [9]: 7.7; log(activity) [10]: 0.86; pKA [11]: 7.7; log(activity) [12]: 1.06; pKA [13]: 7.7
CC1(C)CC(=O)C2=C(C1)OC1=C(C(=O)CC(C)(C)C1)C2c1ccc(OCc2cccc(Cl)c2Cl)cc1 |  | 100 |  |  |  | 
Cc1ccccc1COc1ccc(C2C3=C(CC(C)(C)CC3=O)OC3=C2C(=O)CC(C)(C)C3)cc1 |  |  |  |  |  | solubility [4]: Insoluble; solubility [5]: Insoluble; Activity (CHO [14]): inactive; Activity (CHO [15]): inactive; Activity (CHO [16]): inactive
CC1(C)CC(=O)C2=C(C1)OC1=C(C(=O)CC(C)(C)C1)C2c1ccc(OCc2ccccc2CO)cc1 | inactive | 1000 | 10000 | 112 | 10 | 
CC1(C)CC(=O)C2=C(C1)OC1=C(C(=O)CC(C)(C)C1)C2c1ccc(OCc2cccc(F)c2)cc1 | inactive | 1000 | 7000 | 182 | 7 | 
Cc1cccc(COc2ccc(C3C4=C(CC(C)(C)CC4=O)OC4=C3C(=O)CC(C)(C)C4)cc2)c1 | inactive | 200 | 3000 | 120 | 15 | 
CC1(C)CC(=O)C2=C(C1)OC1=C(C(=O)CC(C)(C)C1)C2c1ccc(OCc2ccccc2C(F)(F)F)cc1 | inactive | > 10000 | > 10000 | > 20 |  | 
CC1(C)CC(=O)C2=C(C1)OC1=C(C(=O)CC(C)(C)C1)C2c1ccc(OCc2ccccc2F)cc1 |  | 100 |  |  |  | 
CC1(C)CC(=O)C2=C(C1)OC1=C(C(=O)CC(C)(C)C1)C2c1ccc(OCc2ccccc2Cl)cc1 | inactive | 300 | > 10000 | > 100 |  | 
Cc1ccc(COc2ccc(C3C4=C(CC(C)(C)CC4=O)OC4=C3C(=O)CC(C)(C)C4)cc2)cc1 | inactive | 300 | 4000 | 65 | 13 | 
CN1CC[C@]2(c3cccc(O)c3)Cc3nc4ccccc4cc3C[C@H]2C1 |  |  |  |  |  | Activity [17]: 84%; log(activity) [8]: 0.67; pKA [9]: 7.6; log(activity) [12]: 0.22; pKA [13]: 8.4
CC1(C)CC(=O)C2=C(C1)OC1=C(C(=O)CC(C)(C)C1)C2c1ccc(OCc2ccccc2OC(F)(F)F)cc1 | inactive | 300 | 2000 | 111 | 7 | 
CC1(C)CC(=O)C2=C(C1)OC1=C(C(=O)CC(C)(C)C1)C2c1ccc(OCc2ccc(F)cc2)cc1 |  | 100 |  |  |  | 
CC1(C)CC(=O)C2=C(C1)OC1=C(C(=O)CC(C)(C)C1)C2c1ccc(OCc2ccccc2OC(F)F)cc1 | inactive | 200 | 3000 | 80 | 15 | 
CC1(C)CC(=O)C2=C(C1)OC1=C(C(=O)CC(C)(C)C1)C2c1ccc(OCc2ccccc2)cc1 | inactive |  | 6000 | 130 | 30 | 
